Assay results gathered from unrelated publications.
CDK7 with cyclin H: Cyclin-dependent kinase 7, with cyclin H (CDK7, Homo sapiens, UniProt P50613)
PDE4D: 3',5'-cyclic-AMP phosphodiesterase 4D (PDE4D, Homo sapiens, UniProt Q08499)
HMGCR: 3-hydroxy-3-methylglutaryl-coenzyme A reductase (HMGCR, Homo sapiens, UniProt P04035)
HTR1B: 5-hydroxytryptamine receptor 1B (HTR1B, Homo sapiens, UniProt P28222)

Compound	target	read-out	mode	technique	tested at	inhibition
COc1c(-c2ccc3c(c2)OCO3)oc2c(ccc3occc32)c1=O	CDK7 with cyclin H	enzyme activity	inhibitor	ADP detection	10 µM	30.4%
Cc1cc(O)c2c(c1)C(=O)c1cc(O)cc(O)c1C2=O	PDE4D	enzyme activity	inhibitor	radiometric	50 µM	45.4%
C=C[C@H]1C[N@@]2CC[C@H]1C[C@@H]2[C@@H](O)c1ccnc2ccccc12	CDK7 with cyclin H	enzyme activity	inhibitor	ADP detection	10 µM	12.9%
C#Cc1n[nH]c2c(-c3cn([C@@H](C)c4ccccn4)c(=O)[nH]c3=O)cc(F)cc12	Serine/threonine-protein kinase PAK 2 (PAK2, Homo sapiens, UniProt Q13177)	enzyme activity	inhibitor	–	0.1 µM	4.1%
c1ccc(C(NCCNC(c2ccccc2)c2ccccc2)c2ccccc2)cc1	HMGCR	enzyme activity	inhibitor	–	10 µM	-2%
O=c1c(O)c(-c2ccc(O)c(O)c2)oc2cc(O)cc(O)c12	PDE4D	enzyme activity	inhibitor	radiometric	50 µM	100%
CC(C)(C)[C@]1(O)CC2OC(=O)CC23C(=O)OC2OC(=O)[C@H](O)C231 (stereo partly drawn)	CDK7 with cyclin H	enzyme activity	inhibitor	ADP detection	10 µM	2.1%
O=C(Nc1cccnn1)N1CCN([C@@H]2CCOc3cc(C(F)(F)F)ccc32)CC1	Bombesin receptor subtype-3 (BRS3, Homo sapiens, UniProt P32247)	cell-free assay	–	–	20 µM	37%
COc1cc2c(cc1OC)[C@@]13CCN4CC5=CCO[C@H]6CC(=O)N2[C@H]1[C@H]6[C@H]5C[C@H]43	CDK7 with cyclin H	enzyme activity	inhibitor	ADP detection	10 µM	28.4%
COc1ccc(-c2coc3cc(O)ccc3c2=O)cc1	PDE4D	enzyme activity	inhibitor	radiometric	50 µM	5.54%
COc1c2ccoc2cc2oc(=O)ccc12	CDK7 with cyclin H	enzyme activity	inhibitor	ADP detection	10 µM	-13.6%
Cn1cc(-c2cc(F)cc(N3CCn4c(cc5c4CCCC5)C3=O)c2CO)cc(Nc2ccc(N3CCN(C4COC4)CC3)cn2)c1=O	Protein kinase C gamma type (PRKCG, Homo sapiens, UniProt P05129)	enzyme activity	inhibitor	–	0.1 µM	12%
C=CCc1ccc(O)c(-c2ccc(O)c(CC=C)c2)c1	PDE4D	enzyme activity	inhibitor	radiometric	50 µM	25.6%
CC[C@@]1(O)C(=O)OCc2c1cc1n(c2=O)Cc2cc3ccccc3nc2-1	CDK7 with cyclin H	enzyme activity	inhibitor	ADP detection	10 µM	20.7%
CN(C)C(=O)COC(=O)Cc1ccc(OC(=O)c2ccc(NC(=N)N)cc2)cc1	Prothrombin (F2, Homo sapiens, UniProt P00734)	enzyme activity	inhibitor	–	50 µM	99.1%
COC(=O)c1cc(O)c(O)c(O)c1	PDE4D	enzyme activity	inhibitor	radiometric	50 µM	-5.1%
COc1cc2c3c(c1OC)-c1cc4c(cc1CC3N(C)CC2)OCO4 (racemic)	HTR1B	ligand displacement	–	radioligand	10 µM	100%
CC(C)=CCc1cc(-c2coc3cc(O)cc(O)c3c2=O)cc(O)c1O	PDE4D	enzyme activity	inhibitor	radiometric	5 µM	84.6%
C#Cc1n[nH]c2c(-c3cn([C@@H](C)c4ccccc4)c(=O)[nH]c3=O)cc(F)cc12	Tyrosine-protein kinase SYK (SYK, Homo sapiens, UniProt P43405)	enzyme activity	inhibitor	–	0.1 µM	1.6%
COc1cc(Nc2ncc(F)c(Nc3ccc4c(n3)NC(=O)C(C)(C)O4)n2)cc(OC)c1OC	Serine/threonine-protein kinase MAK (MAK, Homo sapiens, UniProt P20794)	binding	–	competition with immobilised ligand	10 µM	0%
O=C(/C=C/c1ccc(O)cc1)c1ccc(O)cc1O	PDE4D	enzyme activity	inhibitor	radiometric	50 µM	52%
C[C@@H]1CC[C@@]2(NC1)O[C@H]1C[C@H]3[C@@H]4CC=C5C[C@@H](O)CC[C@]5(C)[C@H]4CC[C@]3(C)[C@H]1[C@@H]2C	CDK7 with cyclin H	enzyme activity	inhibitor	ADP detection	10 µM	22.4%
O=C(O)CCCCCCCC(=O)O	PDE4D	enzyme activity	inhibitor	radiometric	50 µM	47.1%
Clc1ccc2c(C3CCN(CCc4c[nH]c5ccccc45)CC3)c[nH]c2c1	HTR1B	ligand displacement	–	radioligand	10 µM	100%
C[C@H](C(=O)N[C@H]1COc2ccccc2[C@@H]1S(C)(=O)=O)c1ccc(F)cc1	Phospholipase A2, major isoenzyme (PLA2G1B, Sus scrofa, UniProt P00592)	cell-free assay	inhibitor	–	10 µM	-6%
COCc1c(-c2cc3cc(C)cc(OC)c3s2)c2c(N)ncnn2c1CN1CCNC(=O)C1	HMGCR	enzyme activity	inhibitor	–	10 µM	1%
C[C@@H]1CCO[C@H]2Cn3cc(C(=O)NCc4ccc(F)cc4F)c(=O)c(O)c3C(=O)N12	Gag-Pol polyprotein, integrase (gag-pol, Human immunodeficiency virus type 1 group M subtype B, UniProt P04585)	enzyme activity	inhibitor	–	50 nM	> 50%
